Results taken from the EternaBench riboswitch data.

System: MS2 coat protein
Assay: apparent Kd, MS2 coat protein; higher = weaker binding; RNA-MaP array; tryptophan 2.4 mM where present
Method in brief: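 Apparent Kd: the median of filtered binding-curve fits from single clusters. Designs were transcribed on Illumina sequencing-chip clusters by stalled E. coli RNA polymerase and titrated with SNAP-549-labelled MS2 coat protein from 0.7 or 1.5 nM, doubling to 3 µM, in 100 mM Tris-HCl pH 7.5, 80 mM KCl, 4 mM MgCl2, BSA, DTT, yeast tRNA and Tween-20. Each series ran without and then with constant ligand, and green signal was normalised to red-channel RNA signal and control-cluster median Fmax.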

[1] = designed as: OFF switch for tryptophan, no ligand
[2] = ligand present: tryptophan, designed as: OFF switch for tryptophan
[3] = designed as: ON switch for tryptophan, no ligand
[4] = ligand present: tryptophan, designed as: ON switch for tryptophan

| Sequence | apparent Kd [1] | apparent Kd [2] | apparent Kd [3] | apparent Kd [4] |
| --- | --- | --- | --- | --- |
| GGCCCGGACUUGGAAUGGGUGUUUCCCUCACGAGGACCGGUACGGCCGCCACUCGAAGACAUGAGGAUCACCCAUGUAGUCGACA | 44.9 nM | 12.5 nM |  |  |
| UUCACAUGGUAUGAAUAUACAUACAAGAAACGAGGACCGGUACGGCCGCCACUCGUGCCGGAAACAUGAGGAUCACCCAUGUGUU | 37 nM | 45.4 nM |  |  |
| GUCGGUACGUCGGCAAAGCCGAUGUGCCAGCGAGGACCGGUACGGCCGCCACUCGUACAUGAGGAUCACCCAUGUCCGGUCCGGC |  |  | 69.2 nM | 70.7 nM |
| GACGCAUGAGUUGUAAAAGCUCAUGGGUCGCGAGGACCGGUACGGCCGCCACUCGGCUGUACAUGAGGAUCACCCAUGUCAGGGU |  |  | 275 nM | 580 nM |
| GGGACUAGAUCGGCCGCCACUGAUGGGACAUGAGGAUCACCCAUGUACGAAGUGAUCCAAUAAAUCAGGACCGGGAUCACUUGUA | 125 nM | 225 nM |  |  |
| AAUGUGAAGGCGGCCGCCACUGAUAAUAGACAUGAGGAUCACCCAUGUAUAAAUCCUCAAUAAGACAGGACCGGGCCAUCUACGU | 105 nM | 123 nM |  |  |
| AAUAAUAAGAAUAACGUACCAGGUGAUCAACGAGGACCGGUACGGCCGCCACUCGAAACAUGAGGAUCACCCAUGUAAUAACAAU | 83.4 nM | 58.3 nM |  |  |
| AAGACAUGAGGAUCACCCAUGUCGUGUGAACGAGGACCGGUACGGCCGCCACUCGUUUGAAAAUAAACGAAUGCGGCCUGGGAAA | 11 nM | 14.2 nM |  |  |
| GCAUCCUAGUCGGCCGCCACUGACAUGAGGAUCACCCAUGUACAUGAGGAUCACCCAUGUUGUAACAGGACCGGGACUAGGAUGC |  |  | 99.7 nM | 49.5 nM |
| ACGCCCGCCUCACAUGAGGAUCACCCAUGUCGAGGACCGGUACGGCCGCCACUCGUCGUCGGUAAUACGGGCGUUGAAUAAUAUA | 11.5 nM | 49.7 nM |  |  |
| UAUUAUCAGUCGGCCGCCACUGACACAUGAGGAUCACCCAUGUAAUUUGGGUUAUAUAUAAAUUACAGGACCGGGACAAAGGCUA | 358 nM | 295 nM |  |  |
| GGUUACUCUACGGCCGCCACUGAUUAUUUAUAGUCCUGUACAUAAACAUGAGGAUCACCCAUGUACAGGACCGGGUAGUGUAACC |  |  | 34.9 nM | 35.6 nM |
| CCAUCUUCAUCGGCCGCCACUGAACCAAGGAGACAUGAGGAUCACCCAUGUAUGGGAAACCAUCAUAGGACCGGGAUGAAGGUGG |  |  | 36.1 nM | 30.9 nM |
| CUACAUUUGUAGAAACCGGUCAACAAUAAUCGAGGACCGGUACGGCCGCCACUCGAUGUAAAAUAAACAUGAGGAUCACCCAUGU |  |  | 18.1 nM | 19.3 nM |
| CCAUAAGUACCGGUCCUCAGAUCCUCAUGACGAGGACCGGUACGGCCGCCACUCGAAACAUGAGGAUCACCCAUGUAAUAAUAUU | 27.9 nM | 21 nM |  |  |
| UAUGAGCGCACGGCCGCCACUGUCUUCAUCUGUUUGUCUACAUGAGGAUCACCCAUGUUGGUUUACAGGACCGGGUGCAACUAUG |  |  | 27.8 nM | 22.4 nM |
| UAACAUGAGGAUCACCCAUGUUUGAAGGAACGAGGACCGGUACGGCCGCCACUCGACGAGUGGAUGAGAAGUGGGAUAGUGUGCU |  |  | 13.2 nM | 13.8 nM |
| AGCAACAAGUCGGCCGCCACUCAAUAAACAUGAGGAUCACCCAUGUAAAUAACAUGAUAAUAAUAGAGGACCGGGACAGUUGCAU |  |  | 14.4 nM | 13 nM |
| GCAUCCUAGUCGGCCGCCACUGCAACAUGAGGAUCACCCAUGUCAGGCCUCAUGUGUCCUGGUAGCAGGACCGGGACUAGGAUGC |  |  | 36.8 nM | 29.2 nM |
| CGAGUAAGUUCAAUCGAAUAACGGUUUUCGCGAGGACCGGUACGGCCGCCACUCGUGUGAUAUCACACAUGAGGAUCACCCAUGU |  |  | 77.6 nM | 47.4 nM |
| GGCACAUAGUCGGCCGCCACUACUAACACCUCAGACAACAUGAGGAUCACCCAUGUUCCAGAGUGUAGGACCGGGACUAUGUGCC |  |  | 11.6 nM | 10.5 nM |
| AGAUUCGACACGGCCGCCACUUUCAGUGGCUGGUGUCAUGGUGCACAUGAGGAUCACCCAUGUGGAAGGACCGGGUGUUGAGUCU | 12.2 nM | 58.4 nM |  |  |
| AGAUUCGACACGGCCGCCACUUGGAGUGGCUGCUAGCAUGUUACACAUGAGGAUCACCCAUGUCUAAGGACCGGGUGUUGAGUCU | 41.1 nM | 216 nM |  |  |
| AUUCAUGGAAACAUGACAUACAUAACCGGUCGAGGACCGGUACGGCCGCCACUCGUUUGGAGGCACAUGAGGAUCACCCAUGUUA |  |  | 23.7 nM | 24.5 nM |
| CGUAUUGGAAACAGUACGAGUGAUCCGGUCCGAGGACCGGUACGGCCGCCACUCGAAAUAAAUAAACAUGAGGAUCACCCAUGUA | 18.6 nM | 28.4 nM |  |  |
| ACGUUGUAGUCGGCCGCCACUGUUUUCAUGUUCAACAUGAGGAUCACCCAUGUACCUUUUUUUAUCAGGACCGGGACGUAUUCGA |  |  | 93.2 nM | 40.7 nM |
| UAAACUACACAUGAGGAUCACCCAUGUGGCCGAGGACCGGUACGGCCGCCACUCGUGUGUUAAUAAAAGAACUGCAAGGUUCUGU |  |  | 350 nM | 84 nM |

| Sequence | apparent Kd [1] | apparent Kd [2] | apparent Kd [3] | apparent Kd [4] |
| --- | --- | --- | --- | --- |
| UAACAUGAGGAUCACCCAUGUAUACUAAGUCGAGGACCGGUACGGCCGCCACUCGAAAUUGAAGAAUUGGCGGUAAAUGUAAGUA | 12.2 nM | 12.5 nM |  |  |
| UACAUGAGGAUCACCCAUGUCCCAUGUGAACGAGGACCGGUACGGCCGCCACUCGACCGAGGCGGCACAUGAGGAUCACCCGCAU |  |  | 736 nM | 1580 nM |
| GGCACAUAGUCGGCCGCCACUAGGGUGUAGUGGAAUAACAUGAGGAUCACCCAUGUAUUUGGGACUAGGACCGGGACUAUGUGCC | 25.2 nM | 20 nM |  |  |
| GGGUCAGGCGCGGCCGCCACUGCGGUGAUGUGACAUGAGGAUCACCCAUGUUGUCAUGUGGCACAUAGGACCGGGCGCCUGGCCC | 29.2 nM | 31.6 nM |  |  |
| UACUUGCUGACGGCCGCCACUAGAACAUGAGGAUCACCCAUGUACCUGGUCCUUCAUGGGUGGACUAGGACCGGGUCAGCAAGAU | 339 nM | 549 nM |  |  |
| UAAUGCAGGUCGGCCGCCACUACAAACAUGAGGAUCACCCAUGUAGUUACUGGGUGAAGUGGCAGUAGGACCGGGACCUGCAUAA |  |  | 289 nM | 342 nM |
| AGCACAUGAGGAUCACCCAUGUGUCGGUACCGAGGACCGGUACGGCCGCCACUCGCAGGACAUGAGGAUCACCCAUGUGCCGCCG |  |  | 25.1 nM | 25.4 nM |
| AAUAAACAUGAGGAUCACCCAUGUAGGGUGCGAGGACCGGUACGGCCGCCACUCGGGUGAAAACAUGAGGAUCACCCAUGUAAAA | 200 nM | 363 nM |  |  |
| GCAUCCUAGUCGGCCGCCACUGCAACAUGAGGAUCACCCAUGUCUGCAUCUUCAUGAUGCAGUAGCAGGACCGGGACUAGGAUGC |  |  | 185 nM | 20.2 nM |
| AAUCAUGGAAACAUGACAUGAGGAUUACUCCGAGGACCGGUACGGCCGCCACUCGCGAGGAGGCGGACAUGAGGAUCACCCAUGU |  |  | 185 nM | 40.2 nM |
| AUACAUGAGGAUCACCCAUGUGAUGGCCGGCGAGGACCGGUACGGCCGCCACUCGUGAUCCGUCCUGAAAGCAAAGCUCCCAGCA |  |  | 55.2 nM | 122 nM |
| AAUUAUCAGUCGGCCGCCACUGACACAUGAGGAUCACCCAUGUAAUAUGGGUAAAAUUAACUGAACAGGACCGGGACAAAUGCUA |  |  | 381 nM | 649 nM |
| UUAUAUACUACGGCCGCCACUGAACAUGAGGAUCACCCAUGUAAUGUUCAGAUUUUUUUUUUUUACAGGACCGGGUAGAAUUAAA |  |  | 159 nM | 133 nM |
| UUAUAUACUACGGCCGCCACUGAACAUGAGGAUCACCCAUGUAAUGUUCAGACGUCUUUAGACGACAGGACCGGGUAGAAUUAAA |  |  | 119 nM | 109 nM |
| AACACAUGAGGAUCACCCAUGUUCUCGUGUCGAGGACCGGUACGGCCGCCACUCGGUUCUCGCGAGGAUGGUCAAAGACUAUCCA |  |  | 47.7 nM | 42 nM |
| UGGGUCGGAUGAGUAAAUUGUCGGACUCAUCGAGGACCGGUACGGCCGCCACUCGGUUGUACAUGAGGAUCACCCAUGUCAGGGU |  |  | 364 nM | 223 nM |
| AGAUUCGACACGGCCGCCACUCGUGACGGAUUUCCGAGUGUCGAACAUGAGGAUCACCCAUGUCCGAGGACCGGGUGUUGAGUCU | 34.1 nM | 522 nM |  |  |
| GAGUAGAGGACGGCCGCCACUAAACAUGAGGAUCACCCAUGUCGUGAUCCGUUACCUAGAGUAGAUAGGACCGGGUCAUAUAGUC | 26.4 nM | 21.3 nM |  |  |
| GAGCGCGUGGACUGGCGUGCUCCGCUCCGUCGAGGACCGGUACGGCCGCCACUCGACAUGAGGAUCACCCAUGUGUGCGCUCGCG | 51.5 nM | 96.3 nM |  |  |
| UCGGGCAUAGCGGCCGCCACUGUUUGGCGUGCGGAUGACGGAACAUGAGGAUCACCCAUGUUGUUUAGGACCGGGCUUGCGUCGU | 13.2 nM | 15.2 nM |  |  |
| GCUAGGUCAUCGGCCGCCACUAACGAUGGCUCCAACAUGAGGAUCACCCAUGUGCCACAUGCGCAUAGGACCGGGAUGACCUAGC |  |  | 13 nM | 10.5 nM |
| UAGUCCGCGACGGCCGCCACUCGCUGAUGCACAUGUGUCCGGGACAUGAGGAUCACCCAUGUUUCGAGGACCGGGUCGAUCCUAA |  |  | 78.2 nM | 57 nM |
| GUUGGAUACUCGGCCGCCACUGAGAGAGUCAUGUGAACAUGAGGAUCACCCAUGUAAUAUAUAUACAGGACCGGGAGUGUUGUAA | 21.6 nM | 16.8 nM |  |  |
| GGUUACUCUACGGCCGCCACUGUAAAGUAAAUAUUAAUGUACAUGACAUGAGGAUCACCCAUGUACAGGACCGGGUAGUGUAACC |  |  | 42.8 nM | 18.5 nM |
| AGCGCGGUGAUGGUAGCCGGACGCUAGGUACGAGGACCGGUACGGCCGCCACUCGGAGUCCUACGACAUGAGGAUCACCCAUGUA |  |  | 99.3 nM | 46.8 nM |
| UAAUCCGGUCCUCGAUAAUCCUCAUGUAAACGAGGACCGGUACGGCCGCCACUCGAUAACAUGAGGAUCACCCAUGUAAUAAUAA | 89.5 nM | 46.5 nM |  |  |
